An excerpt weighted towards active compounds, which were near 1% of everything screened.
ERp5 block: inhibitors of human ERp5 | inhibition, % at 9.99 µM | ERp5 insulin aggregation, absorbance 650 nm, 90 min | 0.05% of 350,000 active | Q15084 | AID 651711;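 active = mean replicate inhibition above about 25%, with every replicate also reaching it, limit read from the data, passing the limit was not always enough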
PDI inh: blocks human protein disulfide isomerase activity. PDI insulin aggregation turbidity, A650, 90 min. inhibition, % at 10 µM. 0.052% of 350,000 active;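 active = mean inhibition across replicates of 30% or more, whatever share of single replicates reach that level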
Target sequence (P07237 whole entry, looked up): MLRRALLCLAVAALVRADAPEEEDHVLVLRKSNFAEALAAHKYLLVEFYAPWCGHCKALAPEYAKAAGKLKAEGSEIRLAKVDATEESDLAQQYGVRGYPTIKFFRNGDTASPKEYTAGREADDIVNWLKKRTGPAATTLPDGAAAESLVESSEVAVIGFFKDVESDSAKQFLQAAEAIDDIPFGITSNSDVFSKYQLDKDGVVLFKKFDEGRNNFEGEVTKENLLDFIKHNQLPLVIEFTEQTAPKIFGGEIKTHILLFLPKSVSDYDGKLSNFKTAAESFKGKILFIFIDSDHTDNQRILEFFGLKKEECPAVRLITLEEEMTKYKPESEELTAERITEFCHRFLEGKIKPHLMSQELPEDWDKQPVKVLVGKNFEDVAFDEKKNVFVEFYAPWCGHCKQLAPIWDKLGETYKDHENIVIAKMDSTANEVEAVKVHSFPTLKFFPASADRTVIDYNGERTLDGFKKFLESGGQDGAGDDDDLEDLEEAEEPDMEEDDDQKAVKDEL
RAD52 inh: RAD52 (human) annealing inhibition; recombinant RAD52 DNA annealing, FRET fluorescence; inhibition, % at 18.7 µM; 0.46% of 360,000 active; AID 651710;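 active = every replicate showing at least 50% inhibition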
RAD54 branch: RAD54 (human) branch migration inhibition; RAD54 Holliday junction branch migration, FAM/BHQ fluorescence; inhibition, % at 10.4 µM; 0.14% of 360,000 active;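 active = mean normalized replicate activity at least 40 and at least half of replicates scoring 40 or more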;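 also: 0% = median of neutral control wells and 100% = median of positive control wells; inhibitors cause a drop in the FAM fluorescence signal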
CAL PDZ FP-1: CAL PDZ (human) peptide binding inhibition; 0.92% of 300,000 active; inhibition, % at 24.9 µM; Q9HD26; purified CAL PDZ, TMR-peptide fluorescence polarization, 1 h;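 active = mean inhibition of at least 30% with at least half of replicates also reaching 30%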;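 also: 0% = DMSO neutral control and 100% = excess unlabeled competitor peptide PRC23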
CAL PDZ FP-2: blocks peptide binding to human CAL PDZ domain | inhibition, % at 20 µM | 0.02% of 330,000 active | Q9HD26 | purified CAL PDZ, TMR-peptide fluorescence polarization, 1 h;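 active = highest replicate inhibition of at least 40%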;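 also: plate controls were DMSO neutral control wells for no effect and unlabeled competitor peptide control wells for full effect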
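System: tagged CAL PDZ domain. Schedule: 1 h room-temperature incubation prior to read. Signal: fluorescence polarization (mP). Measure: percent inhibition from loss of millipolarization.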
An asterisk follows results filed as active; . = no result shown; + = active, no number; ! = repeats disagree.

SMILES	ERp5 block	PDI inh	RAD52 inh	RAD54 branch	CAL PDZ FP-1	CAL PDZ FP-2
CCN1CCN(c2cc(C)c3cc(NC(=O)c4ccc(OC)c(OC)c4)ccc3n2)CC1	-1	-2	8	58*	.	3
C[C@]12CC[C@@H]3c4ccc(O)cc4C(=O)C[C@H]3[C@@H]1CC[C@@H]2O	4	39*	-4	9	0	-1
O=C(C(c1ccccc1)c1ccccc1)N1CCN(Cc2ccccn2)CC1	.	2	.	1	31*	-1
COc1ccc2c3c(n(C)c2c1)[C@H](CO)N(S(C)(=O)=O)CC31CCN(CC2CCCC2)CC1	60*	.	5	.	.	.
O=C(CSc1nccc(-c2cccs2)n1)Nc1ccc(Cl)cc1	2	3	-12	.	.	-3
COC(=O)CNc1cccc(C(F)(F)F)c1	-4	4	-12	-6	75*	17
C[C@@H](CN1CCC[C@H]1CN1C(N)=NC[C@@H]1Cc1ccccc1)N1C[C@@H](Cc2ccccc2)N(CCc2ccc(Cl)c(Cl)c2)C1=N	.	19	.	36	-1	11
COc1ccccc1CNC(=O)COC(=O)CC1CC2CCC1C2 (centres undefined)	1	3	-3	-3	80*	0
Cc1cccc(NC(=S)NCc2ccc3c(c2)OCO3)c1C	.	-11	.	.	50*	-2
N#C[C@H]1[C@@H](c2ccccc2-c2cccc(F)c2)[C@@H](CO)N1C(=O)C1CCCCC1	10	.	-4	.	.	.
Cc1c(C)c2ccc(OC(C)C(=O)NCCCn3ccnc3)c(C)c2oc1=O (centres undefined)	-4	0	-11	2	71*	0
O=C([C@H]1[C@H](CO)[C@H]2Cn3c(ccc(C4=CCCC4)c3=O)[C@@H]1N2C(=O)c1ccncc1)N1CCOCC1	2	.	-8	6	.	.
Cn1c(Oc2ccccc2NCc2cccc(Br)c2)cc(=O)n(C)c1=O	.	3	.	-6	79*	-1
CNC[C@H]1Oc2ccc(NC(=O)Cc3cn(C)c4ccccc34)cc2C(=O)N([C@H](C)CO)C[C@@H]1C	0	.	-5	3	.	.
COC(CNS(=O)(=O)c1cc2c3c(c1)CCN3C(=O)CC2)OC	-2	14	-3	7	48*	-1
COc1cc(/C=C/C(=O)O)ccc1O	1	.	-3	-10	-4	0
O=C(COC(=O)c1ccccc1O)Nc1cccc(S(=O)(=O)NC2=NCCCCC2)c1	2	-5	-10	.	35*	-2
O=C(CN1CCCC(O)C1)N1c2ccccc2Sc2ccc(C(F)(F)F)cc21 (centres undefined)	.	-4	.	-2	.	0
COc1ccc(N(CC(=O)NCCc2ccc(OC)c(OC)c2)S(=O)(=O)c2c(C)noc2C)cc1	0	12	-16	2	73*	0
CCCCc1cc(=O)oc2cc(OC(C)C(=O)NCCN3CCOCC3)ccc12 (centres undefined)	4	-13	1	4	.	.
C[C@@H]1CN([C@@H](C)CO)C(=O)c2cccc(NS(=O)(=O)c3ccccc3)c2O[C@@H]1CN(C)Cc1ccc(C(F)(F)F)cc1	1	.	14	-3	.	.
Cc1cccc(S(=O)(=O)N[C@H]2CC[C@H](CCNC(=O)c3cnccn3)O[C@H]2CO)c1	1	.	-2	-5	.	.
COc1ccc(CC2CCOC2=O)cc1 (centres undefined)	.	0	.	6	62*	0
Cc1ccc(S(=O)(=O)NCCNc2ccc(Br)c(C)c2)cc1	-4	16	-10	-7	39*	0
O=c1c2ccccc2oc2ccc(NCCCn3ccnc3)cc12	5	-3	-79	-11	-1	-1
SMILES	ERp5 block	PDI inh	RAD52 inh	RAD54 branch	CAL PDZ FP-1	CAL PDZ FP-2
N#Cc1ccc(-c2ccc3c(c2)[C@H]2[C@H](CCN2C(=O)C2CCCC2)[C@@H](CO)N3)cc1	-3	.	-10	.	.	.
O=C(C[C@H]1CC[C@H]2NC[C@H](O)COC[C@@H]2O1)NCCN1CCCCC1	-2	.	11	7	.	.
C[C@@H]1CN([C@@H](C)CO)C(=O)c2cc(NC(=O)NC3CCCCC3)ccc2O[C@@H](C)CCCCO[C@H]1CN(C)CC1CCCCC1	.	.	.	5	.	.
COc1ccc(CCC(=O)NNC(=O)c2ccccn2)cc1OC	6	9	-17	5	98*	-3
CC1(C)Cc2c(c(-c3ccco3)nc3sc4c(NCCN5CCOCC5)ncnc4c23)CO1	-4	2	-7	.	-4	-4
CN(C)CCNc1ccc2nnn3c4ccc(O)cc4c(=O)c1c23	5	-3	48	.	-11	-4
CSc1nc(SCC(=O)O)c2sc3nc(-c4ccccc4)c4c(c3c2n1)CCC4	3	53*	-1	5	-8	-5
COc1ccc(Cl)cc1N/C(N)=N/c1nc(CSc2ccc(C)cc2)cc(=O)[nH]1	.	-1	.	.	.	-2
O=C(COC(=O)c1ccc2ncsc2c1)NCc1ccc(F)cc1	-2	-4	-12	-11	54*	0
CCCc1c(C)nc(N2CCN(c3ccccc3OC)CC2)[nH]c1=O	1	2	2	-4	55*	-3
CN(C)CC#Cc1ccc([C@@H]2[C@@H](CO)N3CCCCN(CC4CC4)C[C@H]23)cc1	-4	.	55*	0	.	.
COCCNC(=O)C[C@H]1CC[C@@H]2[C@H](COC[C@@H](O)CN2C(=O)Nc2ccccc2OC)O1	1	.	-2	6	.	.
CC(C)c1cc(C(=O)N2CCCC(N3CCN(c4ccc(F)cc4)CC3)C2)no1 (centres undefined)	-2	-12	8	-8	57*	-1
CC(=O)OCC(=O)N1N=C(c2ccc3ccccc3c2)CC1c1ccccc1 (centres undefined)	-2	5	-10	.	3	-2
